Only some compounds are listed: those with a hit (about 3.5% of all), similar ones and a draw of the others.
RGS4 act: RGS4 potentiation or activation; HEK293 M3R/inducible RGS4, carbachol calcium flux Fluo4; hits give low values; B-score at 10 µM; 310,000 compounds, 0.92% hits; AID 463111;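 active = B-score of the integrated calcium signal more than 4 SD below the library mean, with starting fluorescence not abnormally high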;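 also: negative B-score means reduced calcium response which marks RGS4 activation or potentiation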
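Material: M3R-expressing HEK293 line, RGS4 induced by doxycycline | Schedule: Overnight RGS4 induction, 30 min dye load 37 °C, 20 min compound RT | Measured by: Fluo4 fluorescence kinetic imaging of calcium | Read-out: Integrated calcium ratio converted to B score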
MrgX1 agonist: agonists of human MrgX1 receptor; AID 588627; B-score at 10 µM; MrgX1-HEK293 cells, Fluo-4 calcium fluorescence, agonist mode; hits give high values; 310,000 compounds, 0.44% hits;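 active = calcium response B-score plate-corrected fluorescence ratio at least 3 library SD, with starting fluorescence B-score inside 5 SD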
Target sequence (Q96LB2 whole entry, looked up): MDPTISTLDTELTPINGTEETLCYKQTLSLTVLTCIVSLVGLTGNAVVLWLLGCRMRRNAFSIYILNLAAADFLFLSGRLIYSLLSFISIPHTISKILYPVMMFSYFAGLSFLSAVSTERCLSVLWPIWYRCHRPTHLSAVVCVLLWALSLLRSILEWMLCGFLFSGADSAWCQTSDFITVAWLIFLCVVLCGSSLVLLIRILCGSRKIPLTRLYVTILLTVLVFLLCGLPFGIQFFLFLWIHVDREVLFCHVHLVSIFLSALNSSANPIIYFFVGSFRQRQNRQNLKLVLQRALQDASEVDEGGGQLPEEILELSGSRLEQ
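Test system: HEK293 cells stably expressing human MrgX1 receptor; Input: fifteen thousand cells per well; Dosing: compound delivered in addition one of three; Schedule: overnight seeding, then 1 h dark dye loading; Technique: Fluo-4 NW calcium fluorescence; Measure: B-scored fluorescence response ratio; Controls: positive and negative controls per plate.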
MrgX1 PAM: human MrgX1 positive allosteric modulation, primary screen | Q96LB2 | MrgX1-HEK293, Fluo-4 calcium flux, FDSS; hits give high values | B-score at 10 µM | 310,000 compounds, 0.63% hits;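 active = plate-corrected calcium response at least 3 library SD above typical, normal starting fluorescence, not activating the receptor alone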;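 also: compound read alongside a low EC10 to EC30 dose of BAM8-22 agonist; peak minus trough fluorescence over baseline measured at the second addition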
MrgX1 antagonist: antagonists of human MrgX1 receptor; AID 588676; Q96LB2; B-score at 10 µM; MRGX1-HEK293 calcium flux, Fluo-4, BAM8-22 antagonism; hits give low values; 310,000 compounds, 1.3% hits;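 active = calcium-response B-score plate-corrected more than 3 library SD below zero, starting fluorescence within 5 deviations, no agonist response on first addition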;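 also: peak minus trough fluorescence over baseline after final BAM8-22 challenge near maximal dose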
RGS4 inh: inhibitors of human RGS4 | 310,000 compounds, 0.45% hits | AID 463165 | HEK293 M3R/RGS4 inducible, Fluo-4 calcium flux; hits give high values; triggered by carbachol at its EC20 | P49798 | B-score at 10 µM;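 active = B-score, a plate-corrected calcium signal, over three deviations above library mean, with baseline fluorescence within five deviations of library mean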;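 also: RGS4 expression induced by doxycycline in cells with stable M3 receptor; B-score is computed from the integrated fluorescence ratio over baseline after carbachol; higher B-score means a larger calcium signal and so more RGS4 inhibition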
Hits are given with their value; - = inactive; . = no result given.

SMILES	RGS4 act	MrgX1 agonist	MrgX1 PAM	MrgX1 antagonist	RGS4 inh
CCc1cc2cc(C)ccc2nc1SCC(=O)NC1CCCC1	-	-	-	-	-
Fc1ccccc1-c1nc(-c2ccc(Br)o2)no1	-	-	-	-	-
Cc1ccc(C(CCN(Cc2ccccc2)C(=O)c2ccco2)c2ccco2)cc1 (stereo not given)	-	-	-	-	-
On1c2c(c3c4nonc4ccc31)CCCC2	-	27	-	-	-
CCc1ccc(CNCCSc2nnnn2C)cc1	-	-	-	-	-
N#C/C(=N\Nc1cccc(C(F)(F)F)c1)C(=O)c1csc(-c2cccnc2)n1	-	-	-	-5.7	-
Cc1ccc(-n2cc(-c3ccc([N+](=O)[O-])cc3)[nH]c2=S)c(C)c1	-	-	9.7	-	-
O=C(O)Cc1ccc(NC(=O)c2ccc(NC(=O)C3CC3)cc2)cc1	-	-	-	-	-
OCCCNCc1ccc(N(c2ccccc2)c2ccccc2)cc1	-7.3	-	-	-	-
O=C(COC(=O)c1ccc(O)cc1)Nc1cccc(S(=O)(=O)N2CCCCC2)c1	-	-	-	-	-
Cc1cc(OCC(=O)Nc2ccc3oc(=O)ccc3c2)ccc1Cl	-	-	-	-	-
COc1cccc(C(c2c(C)[nH]n(-c3ccccc3)c2=O)c2c(C)[nH]n(-c3ccccc3)c2=O)c1O	-	-	-	-	-
O=C(OCn1ncc(Cl)c(Cl)c1=O)c1ccc(F)cc1	-	-	-	-	-
Oc1ccccc1C1=Nc2nc3ccccc3n2C(c2ccccc2)C1 (stereo not given)	-	-	17	-	-
O=C(O)c1cc(-c2ccc(-c3c(-c4ccc5c(c4)OCO5)noc3-c3ccsc3)cc2)nc2ccccc12	-11	-	-	-	-
CCC1CCCCN1S(=O)(=O)c1ccc2c(c1)CCN2C(=O)C1CCC1 (stereo not given)	-	-	-	-	-
O=C(CCC(=O)OCC(=O)c1ccc([N+](=O)[O-])cc1)Nc1ccccc1Cl	-	-	-	-5.5	-
CS(=O)(=O)c1cnc(-c2cccnc2)nc1N	-	-	-	-	-
C#CCOCCOCCOCCNc1nc(N2CCN(C(=O)CCCCCCCCCCNC(=O)[C@H](CCCCN)n3cc(CCO)nn3)CC2)nc(N2CCN(C(=O)CCCCCCCCCCNC(=O)[C@H](CCCN=C(N)N)n3cc(C[C@@H](C)CC)nn3)CC2)n1	.	153	-	-	.
Cc1cccc(-n2nc3c(c2NC(=O)C(C)C)CSC3)c1	-	-	-	-	-
CC(C)(C)c1ccc(C(=O)NC(=S)NNC(=O)c2cccs2)cc1	-	47	-	-	-
Cc1ccc(N(CCC#N)C(=O)COC(=O)C2CCN(c3ccc(C(F)(F)F)cn3)CC2)cc1	-	-	-	-	-
CCN(CC)S(=O)(=O)c1ccc(C)c(NC(=S)NNC(=O)C2CC2)c1	-	-	-	-	-
COc1cccc([C@@H]2CC=C(C(=O)O)[C@H](c3ccc(Cl)cc3)N2S(=O)(=O)c2ccc(C)cc2)c1	.	-	-	-	.
CC(=O)Nc1ccc(NC(=O)c2c(-c3ccccc3)noc2C)cn1	-	-	-	-	-
SMILES	RGS4 act	MrgX1 agonist	MrgX1 PAM	MrgX1 antagonist	RGS4 inh
COc1ccc(NC(=O)C(=O)NNC(=O)C(C)Oc2ccc(Cl)cc2Cl)cc1 (stereo not given)	-	-	-	-6.2	-
CCCCNC(=S)N(C)/N=C/c1sc(N2CCCCC2)nc1-c1cccs1	-	-	-	-8.7	-
CCC1CCCCN1CCCNS(=O)(=O)c1ccc2c(c1)oc(=O)n2C (stereo not given)	-	-	18	-	-
O=C(CCNc1cccc(F)c1)c1cccc([N+](=O)[O-])c1	-	-	9.07	-	-
COc1cc(/C=C(\C#N)C(=O)NC2CCCCC2)ccc1OCc1ccc(C(=O)O)cc1	-	-	7.62	-	-
NC(=O)c1sc(=S)n2c1[nH]c(=O)c1sccc12	-	-	16	-	-
COc1ccc(/C(C)=N/NC(=S)Nc2cc(C)ccc2C)cc1	-	-	-	-	-
N/C(=N\OC(=O)c1cccs1)c1ccc(Cl)cc1	-	-	-	-5.81	-
Cc1nn2c(NCc3ccccn3)cc(C(C)C)nc2c1-c1ccccc1	-	-	-	-	-

Assay outcomes from PubChem.
